NS3 helicase inh: inhibitors of HCV NS3 helicase, primary screen, biochemical, Cy5 molecular beacon fluorescence; NS3 helicase DNA unwinding; inhibition, % at 10.9 µM; hit rate 0.56% among 290,000; AID 1800, 2009;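 active means inhibition above the mean of all tested compounds plus 3 SD, set per campaign, cut at about 35% in these data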
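Material: hepatitis C virus NS3 helicase domain fragment enzyme; measured by: Cy5 fluorescence, 0 and 60 min reads; control set: DMSO and thioflavine S; incubation: 60 min unwinding reaction at 25 °C after ATP addition; read-out basis: % inhibition from 60/0 min fluorescence ratio, DMSO 0%, thioflavine S 100%; repeats: singlicate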
DNA FID counter: compounds displacing fluorescent DNA intercalator, primary screen, artefact control for HCV NS3 helicase inhibitor project, biochemical, FID fluorescence; DNA fluorescent intercalator displacement; inhibition, % at 7.9 µM; hit rate 0.17% among 290,000; AID 1845, 2009; in the data active means inhibition above about 37%;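 further: higher means more ethidium bromide displaced from hairpin DNA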
HSF1 inh: HSF1 inhibitors in luciferase reporter cells, primary screen, cell-based, NIH3T3, luminescence; NIH3T3-HGL HSE-luciferase, MG132-induced, luminescence 8 h; active compounds read low; activity change, negative = inhibition, % at 7.5 µM (by protocol); hit rate 0.77% among 300,000; AID 2098, 2009;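 active means more than half of replicate wells show activity change below -50%, luminescence cut by over half; inconclusive means some wells, but at most half, below -50%; inactive means no replicate well below -50%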;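 further: luciferase reports HSF-1 transcriptional activity via heat shock element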
HSF-1 act: HSF-1 activators, primary screen, NIH3T3-HGL cells, MG132 stress, luminescence, single point; NIH3T3-HGL HSF-1 luciferase reporter, 8 h; 100% = twice DMSO control signal; activation, % at 9 µM; hit rate 1.7% among 300,000;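 active means mean replicate activation of at least 50% with a set share of replicates each reaching 50%; inconclusive means only one of those two conditions met; inactive means mean below 50% and too few replicates reaching it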
core dimer inh: inhibitors of HCV core protein dimerization, primary screen, biochemical, TR-FRET, high-throughput | TR-FRET GST/Flag-core106 dimerization, 1536-well | inhibition, % at 5 µM | hit rate 0.33% among 300,000 | AID 1899, 2009;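 active means inhibition above the mean of all tested compounds plus 3 SD, set per screening campaign, cut at about 45% in these data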
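Material: Tagged HCV core106 pair (GST and Flag) | Amount: GST-core106 13.5 nM, Flag-core106 17 nM | Medium: KF-containing HEPES buffer, pH 7.45, DTT, CHAPS, BSA | Reagent: Eu donor and XL665 acceptor anti-tag antibodies | Schedule: 4 h at 22.5 °C | Technique: Time-resolved FRET, ex 340 nm, em 617 and 671 nm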
HSP90 refold inh: HSP90 inhibitors, primary screen, cell lysate, luminescence; Heat shock protein HSP 90 (rabbit reticulocyte lysate; luciferase refolding); Rabbit reticulocyte lysate, luciferase refolding luminescence, 3 h; inhibition, % at 5.6 µM; hit rate 0.91% among 290,000; AID 1789, 2009;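 active means inhibition above the screen-wide mean plus 3 SD, computed separately per campaign, cut at about 16% in these data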;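 further: inhibitors lower the luminescence because luciferase stays unfolded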
Each line names hits and unclear results; the compound was inactive in the other large screens. Rows were chosen to be rich in hits. Some 3.9% of all compounds tested hit in one or more screens of this group.

CCOC(=O)c1ccc(Nc2cnc3ccccc3n2)cc1	HSF-1 act 56
COC(=O)c1cn(NC(=O)CCC2CCCC2)c(=O)c2ccccc12	HSF1 inh -77
CCOC(=O)C1CCN(Cc2ccc(OC)c(C)c2OC)CC1	none
COc1ccc(N2Cc3cccc(C(=O)O)c3C2=O)cc1	core dimer inh 48
Cc1cccc(NC(=O)c2nc[nH]c2C(=O)Nc2cccc(C)c2)c1	HSF-1 act 53
CCc1ccc(NC(=O)CSc2nnc(CNC(=O)c3cccs3)o2)cc1	none
O=C(NCCCn1ccnc1)/C(=C\c1cccnc1)NC(=O)c1cccc(Br)c1	none
Cc1cnc(NC(=O)C2CC(=O)N(c3cccc(Cl)c3)C2)s1 (centres undefined)	HSF-1 act 77
Cc1ccccc1C(=O)NC(=S)Nc1ccccc1C(F)(F)F	none
CC(C)C(=O)Nc1ncc(Cc2cccc(Cl)c2)s1	none
COc1ccc(S(=O)(=O)N(CC(=O)NCC2CCCO2)c2ccccc2)cc1OC (centres undefined)	none
CC(=O)Nc1ccc(C2=NN(Cc3nnc(-c4ccccc4)o3)C(=O)SC2)cc1	HSF-1 act 88
Cc1ccn2cc(CSc3ccccc3)nc2c1	HSF-1 act 53
COc1ccc(-c2csc(/C=C/c3ccc4c(c3)OCO4)n2)cc1OC	none
Cc1cccc(OCC(=O)N/N=C\c2cccn2C)c1C	none
COc1ccc(C2C3=C(CCCC3=O)N(CC(=O)O)C3=C2C(=O)CCC3)cc1Cl	HSF-1 act 76.6
CSc1nnc(N2C(=O)C(O)=C(C(=O)c3ccc(C)o3)C2c2ccc(C)cc2)s1 (centres undefined)	none
Cc1c(C(=O)Nc2ccccc2)sc2nc(-c3ccccc3)cn12	HSF-1 act 55
COc1ccc(CC(C)N2CCN(Cc3ccccc3)CC2)cc1OC (centres undefined)	DNA FID counter 38.1
CNC[C@H](Cc1ccccc1)NC[C@@H](Cc1cccc2ccccc12)NCCc1ccc(C)cc1	DNA FID counter 36.9, HSF1 inh -90.6
CCCCNC(=O)C1CCCN1C(=O)Nc1cccc(OC)c1 (centres undefined)	HSF1 inh -52.2
N#CC(C#N)=C1C=CC=CN1/C(=C\c1ccccc1Cl)C(=O)c1ccccc1	none (no result: HSF1 inh, HSF-1 act)
COc1ccc(-c2ccnc3nc(-n4cccc4)nn23)cc1	none
COc1ccc(Cl)c2sc(N3CCN(C(=O)c4ccco4)CC3)nc12	none (no result: NS3 helicase inh, DNA FID counter, HSP90 refold inh)
Cn1c(COc2ccccc2)nnc1SCCN1CCOCC1	none
COc1cc(C)cc2oc(=O)c(CC(=O)N3CCN(C(=O)C4COc5ccccc5O4)CC3)c(C)c12 (centres undefined)	none
Cc1ccc(C)c(-n2c(CNC(=O)c3ccco3)nnc2SCC(=O)N2CCc3ccccc32)c1	HSF-1 act 57.9
Cc1sc2nc(C)n(/N=C/c3ccccc3O)c(=O)c2c1C	none
Cc1ccc(NC(=O)Cn2c(CCC(=O)O)ccc2-c2cccs2)cc1	HSF-1 act 62
CCc1ccc(C2C(=O)c3ccccc3C2=O)cc1	none (no result: NS3 helicase inh, DNA FID counter, HSP90 refold inh)
COc1cc(NC(=O)C2CCN(S(=O)(=O)c3ccc(Cl)cc3)CC2)ccc1-n1cnnn1	none
CCCCSc1nc(SCC(=O)NCc2ccco2)c2c3c(sc2n1)COC(C)(CC)C3 (centres undefined)	none
COc1ccc([N+](=O)[O-])cc1NC(=O)CSc1nccc(C)n1	core dimer inh 51.1
Nc1nc(SCC(=O)Nc2ccc([N+](=O)[O-])cc2Br)n[nH]1	HSF-1 act 57.8
Cc1ccc(-c2csc3ncnc(OCC(=O)NC(=O)NCc4ccco4)c23)cc1	core dimer inh 49
CCCCOc1cccc(OCC(=O)Nc2nc3ccccc3[nH]2)c1	none
S=C(NCc1ccco1)Nc1ccc(Br)cc1Cl	HSF-1 act 199
CCOc1ccccc1C=NN=Cc1ccccc1O	none (no result: NS3 helicase inh, DNA FID counter, core dimer inh, HSP90 refold inh)
CC(O)(CS(=O)(=O)Cc1ccccc1)c1ccc(Cl)cc1 (centres undefined)	none
O=C(Cn1cnc2sc(-c3ccccc3)cc2c1=O)NCc1ccccc1	none
Cc1ccc(C)c(Cn2nc3c4ccccc4n(Cc4ccccc4)cc-3c2=O)c1	none (no result: core dimer inh)
CCOc1cc(C(=O)NC2=NCCS2)cc(OCC)c1OCC	none
Cc1cccc(-c2cc3nc(C)cc(C)n3n2)c1	HSF-1 act 60
CCOc1ccc(C2c3c(oc4cc(C)c(C)cc4c3=O)C(=O)N2CCCN2CCOCC2)cc1 (centres undefined)	none
O=C(/C(=C/c1ccc(Cl)cc1)c1nc2ccccc2[nH]1)c1cccs1	HSF-1 act 240.6
CC(C)CN(C(=O)COC(=O)CCc1c[nH]c2ccccc12)c1c(N)n(Cc2ccccc2)c(=O)[nH]c1=O	none (no result: NS3 helicase inh, DNA FID counter, HSP90 refold inh)
Cc1ccc(NC(=O)c2cc3cccc([N+](=O)[O-])c3[nH]2)cc1	HSF-1 act 164
CC(C)(NO)/C(=N/O)c1cccs1	none
CCCC(=O)Nc1nnc(COC)s1	none (no result: HSF1 inh, HSF-1 act)
COc1cccc(CNC(=O)C2CCCN(c3nn4c(=O)cc(C)nc4s3)C2)c1OC (centres undefined)	none
O=C(c1ccco1)N1CCN(C(=O)c2cc(-c3ccccc3)nc3ccccc23)CC1	none
O=C(NCc1ccco1)c1ccc(S(=O)(=O)N2CCCCC2)cc1	none
C=CC(=O)Oc1ccc(N2Cc3ccccc3C2=O)cc1	HSF-1 act 70 (no result: NS3 helicase inh, DNA FID counter, HSP90 refold inh)
COc1ccc(/C(C)=N/NC(=S)NCc2ccco2)cc1	HSF-1 act 73
COc1ccc(N(C)S(=O)(=O)c2cccc(C(=O)Nc3nnc(C4CC4)s3)c2)cc1	none
CC1CC(C)CN(C(=O)CCS(=O)(=O)c2ccc3c(c2)NC(=O)CS3)C1 (centres undefined)	HSF-1 act 85.0
CC(C)(C)C(=O)Nc1cccc(-c2cc(-c3c(Cl)cccc3Cl)no2)c1	HSF-1 act 54.1
O=C(Nc1cnn(Cc2ccc(F)cc2)c1)c1cc(-c2ccco2)on1	HSF1 inh -54
O=C(NCc1ccco1)C1CCN(S(=O)(=O)c2cccc([N+](=O)[O-])c2)CC1	HSF1 inh -79.8
Cc1sc2ncnc(SCC(=O)NC(=O)NCc3ccco3)c2c1C	core dimer inh 50
CCCNc1nc2c(c(=O)n(C)c(=O)n2C)n1Cc1ccc(F)cc1	none
COc1ccc(-c2cn3c(C)c(C(=O)NC(C)C)sc3n2)cc1	none
Cc1cc2c(c(/C=C/C(=O)c3ccccc3)c1)OC1(C=C2)Oc2ccccc2C(=O)N1C (centres undefined)	HSF-1 act 74.1
CNc1ccc(Br)cc(C(=O)/C=C/c2ccc(OC)cc2OC)c1=O	none
Cc1cc(NC(=O)c2cncc(Br)c2)no1	none
COc1ccc(CNC(=O)C(c2ccc(C)o2)N(C(=O)c2snc(C(N)=O)c2N)c2ccccc2OC)cc1 (centres undefined)	HSF-1 act 57.5
Cc1ccc(C2/C(=C(\O)c3cnn(-c4ccccc4)c3C)C(=O)C(=O)N2CCN(C)C)o1 (centres undefined)	HSF-1 act 66
CCOC(=O)N/C(N)=N/c1nc2ccccc2s1	HSF-1 act 53
Cc1cc(C)nc(Oc2ccc(Br)cc2)n1	none
